One data set relates to L6. As to the kind of experiment: Cytotoxicity against rat L6 cells after 70 hrs by alamar blue assay. The data set is classed as cell-based. The following applies: L6, 70 h. In short, it runs like this: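 L6 rat myoblasts, 4000 per well, in RPMI 1640 with 2 mM L-glutamine, HEPES, NaHCO₃ and 10% FBS. Exposed to serial dilutions (DMSO ≤1%) for 70 h at 37 °C in humidified 5% CO₂. Resazurin then added for 2-3 h; fluorescence read at ex 536/em 588 nm. IC50 from sigmoidal curves; two independent runs in duplicate.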
Background: The colour change of resazurin is a common sign of viable cells or microbes.

In data set [1] the test system is Trypanosoma brucei rhodesiense. As to the kind of experiment: Antiprotozoal activity against Trypanosoma brucei rhodesiense STIB900 trypomastigotes after 70 hrs by alamar blue assay. The data set is classed as functional, organism-based. In a few lines:
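Bloodstream forms, 2000 per well, in MEM with Earle's salts plus 0.2 mM 2-mercaptoethanol, 1 mM pyruvate, 0.5 mM hypoxanthine and 15% heat-inactivated horse serum. Exposed to serial dilutions (DMSO ≤1%) for 70 h at 37 °C in 5% CO₂. Resazurin then added for a further 2-6 h. IC50 from sigmoidal curves; two independent runs in duplicate.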

The nature of data set [2]: Selectivity index, ratio of IC50 for rat L6 cells to IC50 for Trypanosoma brucei rhodesiense STIB900 trypomastigotes. The data set is classed as toxicity, cell-based. The following applies: read-out: Ratio IC50. In short, it runs like this: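 Ratio of L6 IC50 to STIB900 IC50. L6 cells: 4000/well in RPMI 1640 with 10% FBS, 70 h at 37 °C. Bloodstream forms: 2000/well in supplemented MEM with 15% horse serum, 70 h at 37 °C. Both read by Alamar blue fluorescence; IC50s from sigmoidal curves, two independent runs in duplicate.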

Another data set relates to Plasmodium falciparum. Nature of the data set: Antiprotozoal activity after 48 hrs against chloroquine-resistant Plasmodium falciparum K1 infected erythrocytes by [3H]hypoxanthine uptake. The data set is classed as functional, organism-based. In a few lines: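 Erythrocytic stages in infected human red cells (hematocrit 1.25%, parasitemia 0.3%) in supplemented RPMI 1640 with Albumax II. Serial dilutions incubated at 37 °C in 93% N2/4% CO2/3% O2. [3H]-hypoxanthine (0.5 µCi/well) added at 48 h, then 24 h more. Incorporation counted by scintillation. IC50 from sigmoidal curves; two independent runs in duplicate.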

Data set [3] in a line: Selectivity index, ratio of IC50 for rat L6 cells to IC50 for chloroquine-resistant Plasmodium falciparum K1. It counts as toxicity, cell-based. The settings on record: read-out: Ratio IC50. In a few lines:
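Ratio of L6 IC50 to K1 IC50. L6 cells: Alamar blue assay after 70 h, 37 °C. K1: [3H]-hypoxanthine incorporation in infected red cells over 48 + 24 h at 37 °C under low O2. IC50s from sigmoidal curves, two independent runs in duplicate.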

For the next data set, the system named is Leishmania donovani. As to the kind of experiment: Antiprotozoal activity against Leishmania donovani MHOM/SD/62/1S-CL2D axenic amastigotes after 72 hrs. It counts as functional, organism-based. In short, it runs like this: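 L. donovani axenic amastigotes, adapted from promastigotes and grown in amastigote medium at 37 °C. 6 × 10⁴ parasites per well with 2-fold compound dilutions (DMSO ≤1%), incubated 72 h at 37 °C in humidified 5% CO₂. Growth read by tetrazolium (CellTiter) absorbance at 490 nm. IC50 from a four-parameter dose-response fit. Average of duplicate determinations.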

Data set [4] is described as follows: Selectivity index, ratio of IC50 for rat L6 cells to IC50 for Leishmania donovani MHOM/SD/62/1S-CL2D axenic amastigotes. The data set is classed as toxicity, cell-based. The settings on record: read-out: Ratio IC50. In short, it runs like this: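 Amastigotes: 6 × 10⁴ parasites/well with 2-fold dilutions, 72 h at 37 °C in 5% CO2. Growth read by tetrazolium CellTiter absorbance at 490 nm; IC50 from a four-parameter dose-response fit.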

Structures are written as SMILES. Bounds are passed on as bounds.

As usually defined, the IC50 is the midpoint of a concentration-inhibition curve. Low readings indicate higher potency, high ones lower potency. For the compound `c1cc(OCCCCCOc2cccc(C3=NCCN3)c2)cc(C2=NCCN2)c1`, the concentration for half-maximal inhibition (IC50) in the data set on L6 came to 100 µM; in data set [1], 1.49 µM; in the data set with Plasmodium falciparum it was 0.024 µM; with Leishmania donovani it was 22.4 µM. Further, the selectivity ratio in data set [2] was 67; in data set [3] it was 4170; in data set [4] it was 4.

As for `CN1CCN=C1c1ccc(OCCCCCOc2ccc(C3=NCCN3C)cc2)cc1`, the IC50 in the data set on L6 was above 176 µM; in data set [1], above 19.6 µM; in the data set on Plasmodium falciparum, 1.65 µM; in the data set on Leishmania donovani, above 100 µM. Also, the selectivity ratio in data set [3] was above 107; in data set [4], 2.

For the compound `c1cc(OCCCCOc2cccc(C3=NCCN3)c2)cc(C2=NCCN2)c1`, the concentration for half-maximal inhibition (IC50) is above 185 µM in the data set with L6, 1.94 µM in data set [1], 0.107 µM with Plasmodium falciparum and 39.5 µM with Leishmania donovani. For the same compound, the values for the selectivity ratio in data set [2], in data set [3] and in data set [4] were above 95, above 1730 and above 5, respectively.

For the compound `c1cc(-c2nnn[nH]2)ccc1OCCCCCOc1ccc(-c2nnn[nH]2)cc1`, the IC50 with L6 was above 229 µM; in data set [1], above 229 µM; in the data set on Plasmodium falciparum, 8.31 µM; with Leishmania donovani it was above 100 µM. In addition, the selectivity ratio was above 28 in data set [3] and 2 in data set [4].

On to `CCOC(=O)c1cc(C2=NCCN2)ccc1OCCCCCOc1ccc(C2=NCCN2)cc1C(=O)OCC`, for which the half-inhibitory concentration (IC50) in the data set with L6 was above 138 µM; in data set [1], above 15.3 µM; with Plasmodium falciparum it was 0.027 µM; in the data set on Leishmania donovani, 13.6 µM. In addition, the selectivity ratio was above 5110 in data set [3] and above 10 in data set [4].

In the case of `N=C(N)c1ccc(OCCCOc2ccc(C(=O)O)cc2)cc1`, the IC50 with L6 was 167 µM; in data set [1], above 257 µM; in the data set on Plasmodium falciparum, above 2.8 µM; in the data set with Leishmania donovani, above 100 µM. Moreover, the selectivity ratio in data set [2] is below 0.6; in data set [3], below 60; in data set [4], below 2.

Take `O=C(O)c1cc(C2=NCCN2)ccc1OCCCCCOc1ccc(C2=NCCN2)cc1C(=O)O`: the half-maximal inhibitory concentration (IC50) was above 151 µM in the data set with L6, above 16.8 µM in data set [1], above 1.68 µM in the data set on Plasmodium falciparum and above 200 µM in the data set on Leishmania donovani.

Turning to `c1cc(OCCCCCCOc2cccc(C3=NCCN3)c2)cc(C2=NCCN2)c1`, the IC50 with L6 turned out to be 99 µM; in data set [1] it was 0.875 µM; with Plasmodium falciparum it was 0.02 µM; in the data set with Leishmania donovani it was 21.9 µM. For the same compound, the results for the selectivity ratio in data set [2], in data set [3] and in data set [4] were 113, 4950 and 5, respectively.

For `Nc1cc(C2=NCCN2)ccc1OCCCOc1ccc(C2=NCCN2)cc1N`, the results for the IC50 (with L6; in data set [1]; in the data set on Plasmodium falciparum) were above 167 µM, 0.813 µM and 0.07 µM, respectively. In addition, the figures for the selectivity ratio in data set [2] and in data set [3] were above 205 and above 2390, respectively.

For `CNC(=N)c1ccc(OCCCOc2ccc(C(=N)NC)cc2OC)c(OC)c1`, the IC50 was determined as 177 µM in the data set with L6, 0.057 µM in data set [1], 0.641 µM in the data set on Plasmodium falciparum and 25.3 µM with Leishmania donovani. For the same compound, the selectivity ratio in data set [2] stood at 3100; in data set [3] it was 276; in data set [4] it was 7.

Consider `N=C(N)c1ccc(OCCCCCOc2ccc(C(=N)N)cc2C(=O)O)c(C(=O)O)c1`, for which the IC50 with L6 was above 165 µM; in data set [1], above 18.3 µM; in the data set with Plasmodium falciparum, 71.8 µM. Also, the selectivity ratio in data set [3] turned out to be 2.

For `CC(C)NC(=N)c1cccc(OCCCCCOc2cccc(C(=N)NC(C)C)c2)c1`, the concentration for half-maximal inhibition (IC50) with L6 is above 175 µM; in data set [1], 0.416 µM; in the data set with Plasmodium falciparum, 0.004 µM; with Leishmania donovani, 15.4 µM. For the same compound, the results for the selectivity ratio in data set [2], in data set [3] and in data set [4] were above 421, above 43800 and above 11, respectively.

Regarding `N/N=C(\N)c1ccc(OCCCCCOc2ccc(/C(N)=N/N)cc2)cc1`, the concentration for half-maximal inhibition (IC50) was 139 µM in the data set with L6, 9.67 µM in data set [1], 1.41 µM with Plasmodium falciparum and 126 µM with Leishmania donovani. The selectivity ratio in data set [2] is 14; in data set [3], 99; in data set [4], 1.

Turning to `N=C(N)c1ccc(OCCCOc2ccc(C(=N)N)cc2[N+](=O)[O-])c([N+](=O)[O-])c1`, the half-maximal inhibitory concentration (IC50) with L6 worked out at 22.8 µM; in data set [1] it was 0.188 µM; in the data set with Plasmodium falciparum it was 0.035 µM; with Leishmania donovani, 30.9 µM. For the same compound, the selectivity ratio was found to be 121 in data set [2], 651 in data set [3] and 0.7 in data set [4].

Turning to `CC(C)NC(=N)c1cccc(OCCCCOc2cccc(C(=N)NC(C)C)c2)c1`, the IC50 in the data set on L6 was above 171 µM; in data set [1], 0.619 µM; in the data set on Plasmodium falciparum it was 0.013 µM; in the data set on Leishmania donovani, 19.3 µM. The values for the selectivity ratio in data set [2], in data set [3] and in data set [4] were above 276, above 13200 and above 9, respectively.

Take `C[C@@H]1CC[C@H]2[C@@H](C)C(=O)O[C@@H]3O[C@@]4(C)CC[C@@H]1[C@]32OO4` [ARTEMISININ]: the selectivity ratio in data set [3] is 75000.

Regarding `CC(C)NC(=N)c1ccc(OCCCCCOc2ccc(C(=N)NC(C)C)c(O)c2)cc1O`, the 50% inhibitory concentration (IC50) with L6 was above 156 µM; in data set [1], 14.7 µM; in the data set on Plasmodium falciparum, 0.581 µM; in the data set on Leishmania donovani, above 100 µM. Also, the selectivity ratio in data set [2] was above 11; in data set [3] it was above 269; in data set [4], 2.

Consider `c1cc(OCCCOc2cccc(C3=NCCN3)c2)cc(C2=NCCN2)c1`, for which the IC50 with L6 turned out to be 43.5 µM; in data set [1], 4.3 µM; in the data set with Plasmodium falciparum, 5.39 µM; with Leishmania donovani, 30.8 µM. Besides, the values for the selectivity ratio in data set [2], in data set [3] and in data set [4] were 10, 8 and 1, respectively.

For the compound `Fc1cc(OCCCCCOc2ccc(C3=NCCN3)c(F)c2)ccc1C1=NCCN1`, the half-maximal inhibitory concentration (IC50) with L6 came out at 23.2 µM; in data set [1], 4.46 µM; with Plasmodium falciparum, 0.544 µM; in the data set on Leishmania donovani, 52.6 µM. Moreover, the selectivity ratio in data set [2] amounted to 5; in data set [3] it was 43; in data set [4], 0.4.

Consider `N=C(N)c1ccc(OCCCCCOc2ccc(C(=N)N)c(O)c2)cc1O`, for which the half-inhibitory concentration (IC50) was above 195 µM with L6, 7.96 µM in data set [1], 1.29 µM with Plasmodium falciparum and above 100 µM with Leishmania donovani. Further, the selectivity ratio in data set [2] is above 24; in data set [3], above 151.

`CC(C)NC(=N)c1ccc(OCCCCCOc2ccc(C(=N)NC(C)C)cc2C(=O)O)c(C(=O)O)c1`: the concentration for half-maximal inhibition (IC50) with L6 is above 144 µM; in data set [1], above 16 µM; with Plasmodium falciparum, above 1.6 µM; in the data set with Leishmania donovani, above 200 µM.

For the compound `CC(=N)Nc1ccc(OCCCCCOc2ccc(NC(C)=N)cc2)cc1`, the IC50 was above 202 µM in the data set with L6, 3.04 µM in data set [1], 0.048 µM in the data set on Plasmodium falciparum and above 100 µM in the data set on Leishmania donovani. For the same compound, the figures for the selectivity ratio in data set [2] and in data set [3] were above 66 and above 4210, respectively.

With `CCOC(=O)c1cc(C(=N)N)ccc1OCCCCCOc1ccc(C(=N)N)cc1C(=O)OCC`, the IC50 in the data set with L6 was above 152 µM; in data set [1] it was 12.1 µM; in the data set with Plasmodium falciparum, 0.021 µM; in the data set on Leishmania donovani, above 50 µM. For the same compound, the selectivity ratio is above 13 in data set [2] and above 7240 in data set [3].

The values are drawn from ChEMBL document CHEMBL1153346, “Structure-activity study of pentamidine analogues as antiprotozoal agents” (J Med Chem, 2009).
